Assay results from different studies.
Compare with care: the assays were run in different laboratories.
STK17B: Serine/threonine-protein kinase 17B (STK17B, Homo sapiens, UniProt O94768)
ache: Acetylcholinesterase (ache, Electrophorus electricus, UniProt O42275)
STK32A: Serine/threonine-protein kinase 32A (STK32A, Homo sapiens, UniProt Q8WU08)
RPS6KB2: Ribosomal protein S6 kinase beta-2 (RPS6KB2, Homo sapiens, UniProt Q9UBS0)

NS(=O)(=O)c1ccc(CNc2ccnc(Nc3cccc(CN4CCOCC4)c3)n2)cc1
remaining activity (STK17B; enzyme activity, inhibitor, radiometric; 1 µM): 96%

COc1cc2c(cc1OC)C(=O)N(Cc1cnc3c(c1)OCCN3C)C2
inhibition (ache; enzyme activity, inhibitor; 1 µM): 1.71%

Cn1c2c(Cl)c(Cl)ccc2c2cn[nH]c(=O)c21
ΔTm (STK32A; thermal stability, DSF; 10 µM): -0.4 °C

O[C@@H]1[C@H](O)CO[C@H]1n1cnc2c(NCc3cccc(Cl)c3)ncnc21
inhibition (Adenosine receptor A1 (ADORA1, Homo sapiens, UniProt P30542); ligand displacement, radioligand; 10 µM, cell membranes): 35%

O=C(NCCCNc1ccnc(Nc2cccc(NC(=O)N3CCCC3)c2)n1)C1CCC1
remaining activity (STK17B; enzyme activity, inhibitor, radiometric; 1 µM): 17%

FC(F)(F)Oc1cccc(-c2cnc3ccc(-c4ccncc4)nn23)c1
activity vs control (Mitogen-activated protein kinase kinase kinase kinase 3 (MAP4K3, Homo sapiens, UniProt Q8IVH8); enzyme activity, inhibitor, radiometric; 5 µM): 39%

CCCOc1ccc(OC)c(F)c1C(=O)c1ccc(C(=O)N[C@@H]2CNC[C@H]2NC(=O)c2ccc3[nH]ncc3c2)cc1
remaining activity (RAC-gamma serine/threonine-protein kinase (AKT3, Homo sapiens, UniProt Q9Y243); enzyme activity, inhibitor; 0.5 µM): 44%

CCc1cc(-c2noc(-c3cc(OC)nc(C4CCCC4)c3)n2)cc(C)c1OC[C@@H](O)CO
Emax (Sphingosine 1-phosphate receptor 1 (S1PR1, Homo sapiens, UniProt P21453); calcium signal, agonist, fluorescence; HUVEC): 37%

COc1cc2c(cc1OC)C(=O)N(Cc1n[nH]c3ccccc13)C2
inhibition (ache; enzyme activity, inhibitor; 1 µM): 5.12%

NS(=O)(=O)c1ccc(CNc2nc(Nc3cccc(NC(=O)N4CCCC4)c3)ncc2C2CC2)cc1
remaining activity (STK17B; enzyme activity, inhibitor, radiometric; 1 µM): 77%

CC/C=C\C/C=C\C/C=C\C/C=C\C/C=C\C/C=C\CCC(=O)O
Km (Polyunsaturated fatty acid lipoxygenase ALOX15 (ALOX15, Homo sapiens, UniProt P16050); enzyme activity, substrate, absorbance): 6.7 µM

CC(C)(C)c1nc(-c2cccc(NS(=O)(=O)c3c(F)cccc3F)c2F)c(-c2ccnc(N)n2)s1
remaining activity (RPS6KB2; enzyme activity, inhibitor, radiometric; 1 µM): 98%

Cc1nn(CC(F)(F)F)cc1Nc1ncc(Br)c(NCc2ccc(S(N)(=O)=O)cc2)n1
remaining activity (STK17B; enzyme activity, inhibitor, radiometric; 1 µM): 47%

CC(C)(C)c1nc2c(s1)c1nc(N)ncc1c1ccc(NS(=O)(=O)c3c(F)cccc3F)c(F)c12
remaining activity (RPS6KB2; enzyme activity, inhibitor, radiometric; 1 µM): 90%

COc1cc2c(cc1OC)C(=O)N(Cc1ccc(F)nc1)C2
inhibition (ache; enzyme activity, inhibitor; 1 µM): -1.57%

Cn1c2c(Cl)c(Cl)ccc2c2cc[nH]c(=O)c21
ΔTm (STK32A; thermal stability, DSF; 10 µM): -0.4 °C

COc1cc2c(cc1OC)C(=O)N(Cc1ccc3ccccc3n1)C2
inhibition (ache; enzyme activity, inhibitor; 1 µM): 3.28%

Brc1cnc(Nc2cccc(CN3CCOCC3)c2)nc1NCCc1c[nH]cn1
remaining activity (STK17B; enzyme activity, inhibitor, radiometric; 1 µM): 4%
